# A selection: hits, their analogues and other compounds. The true share with any hit is near 1.5%.
# b-catenin transl: beta-catenin nuclear translocation modulation | 190,000 tested, 0.3% active | AID 1665 | nuclear translocation activity, % at 5 µM | HeLa beta-catenin nuclear translocation, immunofluorescence imaging;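 active = nuclear translocation activity above 50% at 5 µM, with a well cell count of 50 or more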;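 note: per-cell ratio of nuclear to cytoplasmic median beta-catenin stain intensity; plate controls were DMSO negative control for no effect and GSK-3 inhibitor IX positive control for full effect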
#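 Test system: human HeLa cells, native beta-catenin. Compound dosing: 5 µM primary single dose, 0.1% DMSO, 0.02–20 µM confirmation series. Incubation: compound exposure 24 h at 37°C. Detection: beta-catenin immunostaining with DAPI counterstain, 20x imaging, 6 fields/well. Read-out basis: Nuclear/cytoplasmic beta-catenin signal ratio, % activation.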
# TbHK1 inh: blocks Trypanosoma brucei hexokinase 1 activity. 220,000 tested, 0.11% active. AID 1430. inhibition, % at 10 µM. recombinant TbHK1, G6PDH-coupled NADH A340;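 active = inhibition of 50% or more in the single-dose primary screen; inactive = inhibition below 50%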
# Dynein cargo inh: dynein cargo transport inhibition; AID 1381; 3617.4 mouse cells, GR-EGFP nuclear translocation imaging; test concentration mostly 20 µM; stimulated with dexamethasone, 1 µM; hits give low values; 220,000 tested, 0.47% active; z-score, hits read low;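 active = plate z-score of nuclear minus cytoplasmic receptor signal below a set negative limit, without overly bright fluorescence or cell loss, cut at about -3.5 in these data, passing the limit was not always enough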;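 note: z-score of nuclear minus cytoplasmic ring GR-EGFP intensity difference per well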
#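 Medium: Induction medium lacking tetracycline, stripped serum | Probe or stimulus: 1.0 µM final dexamethasone stimulus | Schedule: 48 h induction, then 1 h compound, then 30 min agonist, 37 °C | Signal: Automated 10x imaging of fixed Hoechst-stained cells | Evaluation: Per-cell GR-EGFP intensity, nucleus versus surrounding cytoplasmic ring, well-averaged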
# MT stabilize HCS: microtubule stabilization, imaging screen; AID 2205; HeLa tubulin immunostaining HCS, 24 h; share of cells brighter than vehicle mean+2SD; 200,000 tested, 0.83% active; % tubulin-high responders, % at 10 µM;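 active = plate Z-score above 3 for both tubulin-high and condensed-nucleus cell shares, with cell loss under 80%, at 10 µM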;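 note: anti alpha tubulin signal scored within the nucleus-defined area of each cell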
# Rad51 HR inh: Rad51 (human) homologous recombination inhibition; 200,000 tested, 0.085% active; Q06609; inhibition, % at 10 µM; hRad51 DNA strand exchange, fluorescence dequenching;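 active = inhibition above 40% at the single screening dose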;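 note: 0% = DMSO control wells and 100% = blanks with heterologous ssDNA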
# Target sequence (Q06609 whole entry, looked up): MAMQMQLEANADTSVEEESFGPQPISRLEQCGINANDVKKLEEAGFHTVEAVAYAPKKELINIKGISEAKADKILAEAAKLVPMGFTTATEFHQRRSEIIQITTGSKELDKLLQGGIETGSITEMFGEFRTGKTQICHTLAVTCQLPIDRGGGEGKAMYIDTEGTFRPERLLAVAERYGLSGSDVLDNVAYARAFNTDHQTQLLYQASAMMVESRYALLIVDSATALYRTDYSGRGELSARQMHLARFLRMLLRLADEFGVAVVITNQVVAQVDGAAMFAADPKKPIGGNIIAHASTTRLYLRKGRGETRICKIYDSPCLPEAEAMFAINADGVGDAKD
#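 System: human Rad51 nucleoprotein filaments preassembled on unlabelled ssDNA. Reagent: labelled 47-mer dsDNA for strand exchange. Schedule: 30-min compound preincubation and 15-min exchange, both room temperature. Measured by: FRET fluorescence dequenching, excitation 485 nm, emission 520 nm. Read-out: Fluorescence-based percent inhibition, control- and blank-normalised. Benchmarks: plate controls and plate blanks.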
# G6PDH counter: Leuconostoc glucose-6-phosphate dehydrogenase inhibition, counter-screen; purified G6PDH, NADH absorbance, 1 h; inhibition, % at 10 µM; shares compounds with TbHK1 inh; 210 tested, 7% active;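 active = at least 50% inhibition in the glucose-6-phosphate dehydrogenase coupled counterscreen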
# TbHK1 rescreen: T. brucei hexokinase 1 inhibition, rescreen; 210 tested, 10% active; shares compounds with TbHK1 inh; recombinant TbHK1, G6PDH-coupled NADH A340 absorbance; inhibition, % at 10 µM;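 active = inhibition of at least 50% in both of the two screening runs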;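 note: 0% and 100% set by the maximum and minimum signal control wells on each plate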
# Active calls of the source: *; . = no result given.
SMILES,b-catenin transl,TbHK1 inh,Dynein cargo inh,MT stabilize HCS,Rad51 HR inh,G6PDH counter,TbHK1 rescreen
Cc1ccc(CNC(=O)C2CNc3cc(C)ccc3O2)cc1 (stereo unspecified),0.3,57.6*,0.783,4.6,-10.0,-6.6,16.3
CCC(=O)N1CCc2cc(S(=O)(=O)CCC(=O)NCCC3=CCCCC3)ccc21,.,67.9*,0.284,4.2,.,-9.7,3.4
COc1cc2c(cc1OC)C(Cc1ccc(O)cc1)NCC2 (stereo unspecified),.,3.1,-0.635,2.8,-28.1,.,.
Fc1cccc(NC(=S)NCc2ccccn2)c1,-1.3,52.4*,1.89,2.3,-8.4,3.5,0.5
O=C1OCC2=C1C(c1ccc(F)cc1)Sc1ccccc1N2 (stereo unspecified),-4.9,-4.5,-0.657,4.6,-3.2,.,.
O=C(NC(=S)NNS(=O)(=O)c1ccccc1)c1ccc([N+](=O)[O-])cc1,-0.5,75.7*,0.808,1.4,11.8,-33.3,1.2
O=C(Nc1nc(-c2ccc(F)c(F)c2)cs1)c1cnccn1,1.9,-0.6,-1.05,.,-44.0,.,.
COc1ccc(CCNC(=O)Cn2nnc(-c3ccc(N4CCOCC4)cc3)n2)cc1OC,-2.0,51.1*,-0.707,4.3,5.8,-19.3,-17.0
COc1cccc2cc(C(N)=O)oc12,-0.2,-1.4,-0.133,2.2,23.3,.,.
CSc1cccc(NC(=O)C2CCCN2S(=O)(=O)c2ccc(Br)s2)c1 (stereo unspecified),.,54.3*,-0.692,1.4,-8.9,20.6,13.8
CC(C)c1[nH]nc2c1C(c1cccnc1)C(C#N)=C(N)O2 (stereo unspecified),-7.3,51.9*,-0.805,6.7,1.6,-10.8,3.8
O=C(NC(=S)NNS(=O)(=O)c1ccccc1)c1ccccc1[N+](=O)[O-],-3.2,65.2*,0.622,2.2,.,-22.1,-0.6
CCCCC(=O)NC(=S)NNS(=O)(=O)c1ccccc1,-2.6,56.0*,1.25,2.9,-5.4,-17.5,2.0
O=C1CSC(c2ccccn2)N1c1ccccc1 (stereo unspecified),-3.2,60.9*,-1.23,4.9,-0.4,-0.2,1.5
Cn1cc(Br)c(C(=O)Nc2c(F)c(F)c(F)c(F)c2F)n1,.,0.2,0.0718,1.9,8.2,.,.
O=C(Nc1c[nH]c(=O)[nH]c1=O)c1ccc2c(c1)C(=O)N(c1cccc([N+](=O)[O-])c1)C2=O,-0.3,56.0*,1.33,.,-22.2,83.6*,69.5*
Cc1cc(C(=O)NCCC(C)C)c2ccccc2n1,-0.8,-4.2,0.67,.,-0.3,.,.
COc1ccccc1NC(=O)CSc1nc(N)c(C#N)cc1C#N,-5.6,0.2,0.84,2.0,-43.4,.,.
O=C(N/N=C/c1ccccc1)c1n[nH]c2c1CCCC2,-0.2,-4.5,-0.578,3.5,5.4,.,.
COc1cccc(CNC(=O)c2ccc3nc[nH]c3c2)c1,4.5,66.8*,-0.38,6.7,-1.9,-0.5,-0.9
Cc1cccc(C(=O)NC(=S)NNC(=O)Cc2ccccc2)c1,-4.1,67.0*,-0.204,2.8,-1.1,-13.8,-3.0
Cc1cc(C(=O)NNS(=O)(=O)c2ccc(C(C)(C)C)cc2)nn1C(C)(C)C,-0.7,52.4*,-0.00149,.,13.2,-6.4,3.5
CC(=O)Nc1ccc2c(c1)CCCC2=O,0.3,-12.1,0.29,.,-19.0,.,.
COc1cc(C2CC(=O)Nc3ccccc3S2)cc(OC)c1OC (stereo unspecified),.,-2.9,0.229,4.8,-1.6,.,.
COc1cccc(C(=O)NC(=S)Nc2ccc3oc(=O)ccc3c2)c1,1.6,-5.3,-0.136,4.4,-2.8,.,.
SMILES,b-catenin transl,TbHK1 inh,Dynein cargo inh,MT stabilize HCS,Rad51 HR inh,G6PDH counter,TbHK1 rescreen
O=C(CN1CCN(Cc2ccccc2)CC1)N1CCCc2c1c(=O)oc1ccc(O)cc21,0.3,54.1*,0.676,34.6*,3.3,8.2,-26.0
COC(=O)C1=C(C)NC2=C(C(=O)CCC2)C1c1ccsc1 (stereo unspecified),-3.1,-10.3,-1.24,1.7,30.4,.,.
O=C(O)CCn1nnc(-c2cccs2)n1,-0.5,53.7*,-0.109,5.1,-2.3,-2.8,0.9
Cc1cc(C)n(-c2nnc(C)n2/N=C/c2ccco2)n1,.,-2.2,-0.252,1.0,-4.0,.,.
COc1ccc(/C=N/NC(=O)CCn2cnc3ccccc32)cc1,-0.7,-6.0,0.931,.,-1.3,.,.
O=C(CCn1cnc2ccccc2c1=O)Nc1cccc(Cl)c1,.,2.1,2.73,1.5,-1.3,.,.
O=C(OCC#CCSc1nnc(-c2ccncc2)o1)c1cccs1,.,34.8,-0.0375,2.3,0.1,.,.
Fc1ccc(/C=N/NC(=S)Nc2ccc(Cl)cc2)cc1F,-1.1,-14.9,0.186,3.8,1.5,.,.
CCCCCOC(=O)NCC(O)c1ccccc1 (stereo unspecified),1.4,52.7*,-0.561,3.7,-7.7,-1.5,2.6
